The subject of data set [1] is Mustela putorius furo. As to the kind of experiment: (§1) Dose-dependent reduction in cisplatin-induced vomiting in ferrets at 0.1 mg/kg iv dose. The data set is classed as functional. The gist of the method:
(§2)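 Ferrets were pretreated intravenously at 0.1, 0.3 or 1.0 mg/kg, then given cisplatin at 10 mg/kg iv. Retches and vomits were counted over a 4 h observation period and reported as mean counts, with n = 4 per group. Vehicle-pretreated controls (n = 4-6) were run alongside.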

In data set [2] the test system is Mustela putorius furo. As to the kind of experiment: inhibitory dose was determined after intravenous administration of the compound. The class given is functional.
Data set [3] relates to Mustela putorius furo. The experiment in a line: (§3) Dose dependent reduction in cisplatin-induced retching in ferrets at 0.3 mg/kg iv dose. The data set is classed as functional. The gist of the method: as §2
Data set [4] relates to Cavia porcellus. The experiment in a line: Inhibitory dose (ID50) was determined after oral administration followed by resiniferatoxin (RTX) challenge 1 hour. The data set is classed as functional. The conditions noted are these: read-out: ID50 (the source's name). In short, it runs like this:
(§4)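 Guinea pigs received the compound orally or intravenously at either 1 h or 24 h before a systemic resiniferatoxin challenge, each line matching its own route and interval. The challenge induces SP-mediated systemic vascular leakage. ID50 (mg/kg) was derived from dose-response data using 2-11 animals per data point.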

Data set [5] deals with Mustela putorius furo. As to the kind of experiment: (§5) Dose dependent reduction in cisplatin-induced retching in ferrets at 0.1 mg/kg iv dose. The class given is functional. The gist of the method:
as §2

Data set [6] has as its system Cavia porcellus. As to the kind of experiment: Inhibitory dose (ID50) was determined after oral administration followed by resiniferatoxin (RTX) challenge 24 hour before. The class given is functional. The conditions noted are these: read-out: ID50 (the source's name). In short, it runs like this:
as §4

Data set [7] deals with Mustela putorius furo. The experiment in a line: (§6) Dose dependent reduction in cisplatin-induced retching in ferrets at 1.0 mg/kg iv dose. The data set is classed as functional. In short, it runs like this:
as §2

Data set [8] concerns Mustela putorius furo. As to the kind of experiment: (§7) Dose-dependent reduction in cisplatin-induced vomiting in ferrets at 1.0 mg/kg iv dose. The class given is functional. The gist of the method:
as §2

Data set [9] deals with Mustela putorius furo. As to the kind of experiment: (§8) Dose-dependent reduction in cisplatin-induced vomiting in ferrets at 0.3 mg/kg iv dose. The data set is classed as functional. In short, it runs like this: as §2
In data set [10] the test system is Cavia porcellus. As to the kind of experiment: Inhibitory dose (ID50) was determined after intravenous administration followed by resiniferatoxin (RTX) challenge 1 hour before. The class given is functional. The conditions noted are these: read-out: ID50 (the source's name). In short, it runs like this:
as §4

In data set [11] the test system is Cavia porcellus. As to the kind of experiment: Dose (ID50) for inhibition of SP-mediated vascular leakage was determined after intravenous administration followed by resiniferatoxin (RTX) challenge 1 hour before. The class given is functional. The conditions noted are these: read-out: ID50 (the source's name). The gist of the method:
as §4

The nature of data set [12]: Area under curve was determined after intravenous administration of compound as Bis(N-methyl-D-glucamine) salt in rat at a dose 8 mg/kg. The arrangement: dose 8 mg/kg, route intravenous. The conditions noted are these: in vivo. The class given is ADME, organism-based. In short, it runs like this: (§9)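 The phosphate prodrug, as its bis(N-methyl-D-glucamine) salt, was dosed intravenously to rats (1, 8, 25 mg/kg) and dogs (0.5, 2, 32 mg/kg). The reported AUC is of the released parent antagonist in plasma, given as an average. Plasma prodrug and parent were followed by HPLC-MS/MS.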

A short description of data set [13]: Area under curve (AUC) was determined after intravenous administration of compound as Bis(N-methyl-D-glucamine) salt in rat at a dose 25 mg/Kg. The data set is classed as ADME, organism-based. The conditions noted are these: in vivo. The gist of the method: as §9
Data set [14] can be described thus: Area under curve was determined after intravenous administration of compound as Bis(N-methyl-D-glucamine) salt in rat at a dose 1 mg/kg. The conditions noted are these: in vivo. The data set is classed as ADME, organism-based. Also noted: dose 1 mg/kg, route intravenous. In short, it runs like this: as §9
Data set [15] concerns Cavia porcellus. The experiment in a line: Dose (ID50) for inhibition of SP-mediated vascular leakage was determined after oral administration followed by resiniferatoxin (RTX) challenge 1 hour. The data set is classed as functional. The conditions noted are these: read-out: ID50 (the source's name). The gist of the method:
as §4

For data set [16], the system named is Mustela putorius furo. The description is as §6. The data set is classed as functional. This is another data set of the same source.
In data set [17] the test system is Mustela putorius furo. Described as §1. The class given is functional. This is another data set of the same source.
The nature of data set [18]: Area under curve (AUC) was determined after intravenous administration of compound as Bis(N-methyl-D-glucamine) salt in dog at a dose of 2 mg/Kg. The class given is ADME, organism-based, Canis lupus familiaris. The conditions noted are these: in vivo. The gist of the method:
as §9

Data set [19] is described as follows: Area under curve (AUC) was determined after intravenous administration in rat at a dose of 5 mg/kg. The class given is ADME, organism-based. The arrangement: dose 5 mg/kg, route intravenous. The conditions noted are these: in vivo. The gist of the method: (§10)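 The parent antagonist was given intravenously to rats (0.2, 2 and 5 mg/kg) or dogs. AUC of the parent was taken from plasma concentration–time data, and values are averages. Plasma levels were measured by HPLC-MS/MS.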

The nature of data set [20]: Area under curve (AUC) was determined after intravenous administration of compound as Bis(N-methyl-D-glucamine) salt in dog at a dose of 32 mg/Kg. The conditions noted are these: in vivo. The data set is classed as ADME, organism-based, Canis lupus familiaris. In short, it runs like this:
as §9

The nature of data set [21]: Area under curve (AUC) was determined after intravenous administration of compound as Bis(N-methyl-D-glucamine) salt in dog at a dose of 0.5 mg/Kg. The data set is classed as ADME, organism-based, Canis lupus familiaris. The conditions noted are these: in vivo. The gist of the method:
as §9

A short description of data set [22]: Area under curve (AUC) was determined after intravenous administration in rat at a dose of 2 mg/kg. The data set is classed as ADME, organism-based. The arrangement: dose 2 mg/kg, route intravenous. The conditions noted are these: in vivo. In short, it runs like this:
as §10

Data set [23] concerns Mustela putorius furo. Described as §8. The data set is classed as functional. This is another data set of the same source.
Data set [24] is described as follows: Area under curve (AUC) was determined after intravenous administration in dog at a dose of 0.5 mg/kg. The data set is classed as ADME, organism-based, Canis lupus familiaris. The arrangement: dose 0.5 mg/kg, route intravenous. The conditions noted are these: in vivo. The gist of the method:
as §10

For data set [25], the system named is Mustela putorius furo. Described as §5. The data set is classed as functional. The source holds these as a separate data set.
For data set [26], the system named is Mustela putorius furo. Described as §3. The class given is functional. This is another data set of the same source.
Data set [27] has as its system Cavia porcellus. The experiment in a line: Dose (ID50) for inhibition of SP-mediated vascular leakage was determined after intravenous administration followed by resiniferatoxin (RTX) challenge 24 hour before. The data set is classed as functional. The conditions noted are these: read-out: ID50 (the source's name).
Data set [28] in a line: Area under curve (AUC) was determined after intravenous administration in dog at a dose of 2 mg/kg. The data set is classed as ADME, organism-based, Canis lupus familiaris. The arrangement: dose 2 mg/kg, route intravenous. The conditions noted are these: in vivo. In short, it runs like this: as §10
Data set [29] has as its system Mustela putorius furo. The data set is described as §7. The class given is functional. The source holds these as a separate data set.

As to `CNC[C@H](O)[C@@H](O)[C@H](O)[C@H](O)CO.C[C@@H](O[C@H]1OCCN(Cc2nc(O)n(P(=O)(O)O)n2)[C@H]1c1ccc(F)cc1)c1cc(C(F)(F)F)cc(C(F)(F)F)c1`, the Incidence_count turned out to be 16 in the data set on Mustela putorius furo [1]; 26 in the data set with Mustela putorius furo [3]; 115 with Mustela putorius furo [5]; 2 with Mustela putorius furo [7]; 1 in the data set on Mustela putorius furo [8]; 4 in the data set with Mustela putorius furo [9]. For the same compound, in the data set on Mustela putorius furo [2], the ID90 worked out at 0.8 mg/kg. For the same compound, the ED50 with Cavia porcellus [4] was 0.016 mg/kg; with Cavia porcellus [6], 0.9 mg/kg; with Cavia porcellus [10] it was 0.006 mg/kg.
`C[C@@H](O[C@H]1OCCN(Cc2n[nH]c(=O)[nH]2)[C@H]1c1ccc(F)cc1)c1cc(C(F)(F)F)cc(C(F)(F)F)c1` [APREPITANT]: the ED50 with Cavia porcellus [11] came to 0.002 mg/kg; with Cavia porcellus [15], 0.012 mg/kg; with Cavia porcellus [27], 0.5 mg/kg. The AUC in data set [12] was 6300 ng·h/mL; in data set [13], 22000 ng·h/mL; in [14] it was 570 ng·h/mL; in [18], 8900 ng·h/mL; in data set [19], 6400 ng·h/mL; in [20], 370000 ng·h/mL. Moreover, the AUC was 1100 ng·h/mL in [21], 2700 ng·h/mL in [22], 3800 ng·h/mL in [24] and 38000 ng·h/mL in data set [28]. Moreover, the Incidence_count is on record as 0 in the data set with Mustela putorius furo [16]; 13 in the data set with Mustela putorius furo [17]; 1 in the data set on Mustela putorius furo [23]; 90 in the data set on Mustela putorius furo [25]; 5 with Mustela putorius furo [26]; 0 in the data set on Mustela putorius furo [29]. In the data set on Mustela putorius furo [2], this compound registered an ID90 of 0.3 mg/kg.
